Active and inactive are the calls of the source. No cut-off for these calls is given here.
How the values were obtained:
[1] = Cytotoxicity against human primary hepatocytes assessed as reduction in cell viability after 48 hrs by MTT assay; assay type: cell-based, Hepatocyte
In short: (§1)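 Cells seeded at 2 × 10^5 per well and allowed 24 h at 37°C, 5% CO2 to form a monolayer. Dilutions added in triplicate and incubated 48 h. MTT (2 mg/mL) then added for 4 h, followed by DMSO for 20 min at room temperature. Absorbance read at 550 nm; DMSO diluent and untreated cells served as negative controls. CC50 derived from the curve.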

[2] = system: Plasmodium berghei; assay: Antiplasmodial activity against GFP-harboring Plasmodium berghei sporozoites infected in human HepG2 cells assessed as reduction in parasite growth treated every 24 hrs by DAPI staining-based fluorescence microscopic analysis; assay type: functional, organism-based; details: HepG2, 24 h
In short: (§2)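 Collagen-coated wells seeded with HepG2 (P. berghei), HepG2-CD81 (P. yoelii) or primary human hepatocytes (P. falciparum). Sporozoites added: 5×10^3 to 1×10^4 per well to the cell lines, 2.5×10^4 per well to hepatocytes. Compounds given at infection: top 10 µg/mL plus seven serial dilutions, renewed at 3 h and then every 24 h. Cultures grown 40 h (cell lines) or 8 days (hepatocytes) at 37°C. Methanol-fixed, HSP70 immunolabelled, DAPI counterstained. IC50 from logistic regression; triplicate.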

[3] = Cytotoxicity against human HepG2 cells expressing CD81 assessed as reduction in cell viability after 48 hrs by MTT assay; assay type: cell-based; in short: as §1
[4] = Selectivity index, ratio of CC50 for human HepG2 cells to IC50 for GFP-expressing Plasmodium berghei sporozoites; assay type: toxicity; details: read-out: Ratio CC50/IC50
In short: (§3)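 Selectivity index = CC50 (matching cell) / IC50 (matching parasite). Cell–parasite pairs: HepG2-CD81 with P. yoelii, HepG2 with P. berghei, human hepatocytes with P. falciparum.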

[5] = Selectivity index, ratio of CC50 for human HepG2 cells expressing CD81 to IC50 for GFP-expressing Plasmodium yoelii sporozoites; assay type: toxicity; details: read-out: Ratio CC50/IC50; in short: as §3
[6] = system: Plasmodium falciparum; assay: Antiplasmodial activity against GFP-harboring Plasmodium falciparum sporozoites infected in human primary hepatocytes assessed as reduction in parasite growth treated every 24 hrs by DAPI staining-based fluorescence microscopic analysis; assay type: functional, organism-based; in short: as §2
[7] = system: Plasmodium falciparum; assay: Antiplasmodial activity against chloroquine-sensitive Plasmodium falciparum 3D7 infected in human red blood cells assessed as reduction in parasite growth after 48 hrs by Hoechst 33342 staining based flow cytometric analysis; assay type: functional, organism-based; details: 3D7, 48 h
In short: (§4)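 Ring-stage cultures (>80% rings) at 1% parasitaemia in A+ human erythrocytes, 2% haematocrit. Medium RPMI 1640 with 10% A+ serum, 37°C, 5% CO2/5% O2. Compounds in DMSO at 1.56–100 µg/mL final, DMSO ≤1%. After 48 h, cells stained with Hoechst 33342 and 1×10^4 counted by flow cytometry. IC50 from logistic dose-response regression; three independent experiments in triplicate.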

[8] = system: Plasmodium falciparum; assay: Antiplasmodial activity against the multidrug-resistant Plasmodium falciparum […] infected in human red blood cells assessed as reduction in parasite growth after 48 hrs by Hoechst 33342 staining based flow cytometric analysis; assay type: functional, organism-based; in short: as §4
[9] = Selectivity index, ratio of CC50 for human primary hepatocytes to IC50 for GFP-expressing Plasmodium falciparum sporozoites; assay type: toxicity; details: read-out: Ratio CC50/IC50; in short: as §3
[10] = Selectivity index, ratio of CC50 for human HepG2 cells to IC50 for multidrug-resistant Plasmodium falciparum […]; assay type: toxicity; details: read-out: Ratio CC50/IC50
In short: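 Selectivity index = HepG2 CC50 / FCR-3 IC50. CC50 from MTT assay after 48 h exposure, A550. IC50 from 48 h Hoechst 33342 flow-cytometry assay.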

[11] = Cytotoxicity against human HepG2 cells assessed as reduction in cell viability after 48 hrs by MTT assay; assay type: cell-based; in short: as §1
[12] = system: Plasmodium yoelii; assay: Antiplasmodial activity against GFP-harboring Plasmodium yoelii sporozoites infected in human HepG2 cells expressing CD81 assessed as reduction in parasite growth treated every 24 hrs by DAPI staining-based fluorescence microscopic analysis; assay type: functional, organism-based; details: HepG2, 24 h; in short: as §2
[13] = system: Plasmodium berghei; assay: (§5) Antiplasmodial activity against GFP-expressing gametocytes of Plasmodium berghei sporozoites in Anopheles stephensi mosquitoes feeded on blood from infected Swiss mouse assessed as reduction in mosquito infection at 100 mg/kg, ip pretreated for 1.5 hrs followed by blood feeding of mosquito and measured at 8 days post mosquitoes infection by fluorescence microscopic method relative to control; assay type: functional; parameters: scale not given: the % may be the effect or the level left
In short: (§6)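 Swiss mice (female, 6 weeks) infected i.p. with PbGFP-infected red cells (200 µL, 3000 parasites/µL). Gametocytes monitored 4 days by Giemsa smear and exflagellation. Hybrid given i.p. at 100 mg/kg in DMSO 1.5 h before A. stephensi fed 1 h on mice with 1% gametocytes. Controls were untreated and DMSO-treated mice. Thirty mosquitoes per group dissected after 8 days. Midgut oocysts counted by fluorescence microscopy against control mosquitoes taken as 100%.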

[14] = system: Plasmodium berghei; assay: Potency index, ratio of primaquine IC50 to compound IC50 for GFP-expressing Plasmodium berghei sporozoites infected in human HepG2 cells; assay type: functional
[15] = system: Plasmodium berghei; assay: as §5, with “reduction in number of oocysts in mosquito midgut” for “reduction in mosquito infection”, “in mosquito midgut at 100” for “in mosquito infection at 100”; assay type: functional; parameters: scale not given: the % may be the effect or the level left; in short: as §6
[16] = system: Plasmodium yoelii; assay: Antiplasmodial activity against Plasmodium yoelii 17XNL sporozoites infected in BALB/c mouse assessed as parasite burden at 100 mg/kg, po measured at day 4 by […] (reference value: 0.06%); assay type: functional
In short: (§7)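 BALB/c mice (6-8 weeks, 20-23 g), n=4 per hybrid group and n=5 per control. Dosed orally at 100 mg/kg (100 µL) on days -1, 0, +1 and +2. Vehicle was DMSO 100%; primaquine diphosphate given at 30 mg/kg daily. On day 0, 5 x 10^3 cryopreserved P. yoelii 17XNL sporozoites injected i.v. Parasitaemia read by Giemsa smear and SYBR Green flow cytometry. Groups compared by Kruskal-Wallis test.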

[17] = system: Mus musculus; assay: Acute toxicity in BALB/c mouse assessed as necrosis of kidney at 500 mg/kg, po administered as single dose measured at day 14 by haematoxylin and eosin staining based microscopic analysis; assay type: organism-based; details: in vivo
In short: (§8)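 Female BALB/c mice, groups of three, single oral dose; vehicle DMSO 100% for controls. Mice euthanised with CO2 on day 14, or earlier if suffering. Gross necropsy performed. Spleen, liver and kidney fixed in formaldehyde 37%, stained with haematoxylin and eosin and examined by light microscopy.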

[18] = system: Mus musculus; assay: Acute toxicity in BALB/c mouse assessed as necrosis of liver at 500 mg/kg, po administered as single dose measured at day 14 by haematoxylin and eosin staining based microscopic analysis; assay type: organism-based; details: in vivo; in short: as §8
[19] = system: Plasmodium yoelii; assay: Antiplasmodial activity against Plasmodium yoelii 17XNL sporozoites infected in BALB/c mouse assessed as decrease in parasitaemia in blood at 100 mg/kg, po measured at day 4 by […] relative to control; assay type: functional; parameters: scale not given: the % may be the effect or the level left; in short: as §7
[20] = system: Mus musculus; assay: Acute toxicity in BALB/c mouse assessed as ulcerated congestion in stomach at 500 mg/kg, po administered as single dose measured at day 14 by […]; assay type: organism-based; details: in vivo; in short: as §8
[21] = system: Plasmodium yoelii; assay: Antiplasmodial activity against Plasmodium yoelii 17XNL sporozoites infected in BALB/c mouse assessed as pre-patent time period of parasitaemia at 100 mg/kg, po measured at day 4 by […]; assay type: functional; in short: as §7
[22] = system: Plasmodium yoelii; assay: Antiplasmodial activity against Plasmodium yoelii 17XNL sporozoites infected in BALB/c mouse assessed as parasite reduction at 100 mg/kg, po measured at day 1 to day 4 by […]; assay type: functional, organism-based; in short: as §7
[23] = system: Plasmodium yoelii; assay: Antiplasmodial activity against GFP-harboring Plasmodium yoelii sporozoites infected in human HepG2 cells expressing CD81 assessed as reduction in parasite growth at 10 ug/ml treated every 24 hrs by DAPI staining-based fluorescence microscopic analysis; assay type: functional, organism-based; in short: as §2
[24] = system: Plasmodium falciparum; assay: Antiplasmodial activity against GFP-harboring Plasmodium falciparum sporozoites infected in human primary hepatocytes assessed as reduction in parasite growth at 10 ug/ml treated every 24 hrs by DAPI staining-based fluorescence microscopic analysis; assay type: functional, organism-based; in short: as §2
[25] = system: Plasmodium berghei; assay: Antiplasmodial activity against GFP-harboring Plasmodium berghei sporozoites infected in human HepG2 cells assessed as reduction in parasite growth at 10 ug/ml treated every 24 hrs by DAPI staining-based fluorescence microscopic analysis; assay type: functional, organism-based; in short: as §2

Structure (SMILES) | CC50 at 48 h [1] [µM] | IC50 [2] [µM] | CC50 at 48 h [3] [µM] | selectivity ratio [4] | selectivity ratio [5] | IC50 [6] [µM] | IC50 [7] [µM] | IC50 [8] [µM] | selectivity ratio [9] | selectivity ratio [10] | CC50 at 48 h [11] [µM] | IC50 [12] [µM] | Activity [16] [%] | other results
Cc1c(C(=O)NCCNc2ccnc3cc(Cl)ccc23)[n+]([O-])c2cc(Cl)ccc2[n+]1[O-] | 61.1 | 10.1 | 69.9 | 2.15 | 4.78 | 6.39 | 0.52 | 0.4 | 9.56 | 54.6 | 21.8 | 14.6 | – | –
COc1cc(NC(C)CCCNC(=O)c2c(C)[n+]([O-])c3ccc(Cl)cc3[n+]2[O-])c2ncccc2c1 (centres undefined) | > 198 | 1.14 | > 198 | 136 | 34.7 | 3.64 | 62.6 | 36.1 | 54.5 | 3.34 | 155 | 5.71 | 0.01 | Activity [13]: 23%; Ratio IC50 [14]: 3.2; Activity [15]: 77%
COc1cc(NC(C)CCCN)c2ncccc2c1 (centres undefined) [PRIMAQUINE] | – | 3.65 | 69.8 | 33 | 32.8 | – | 9.86 | 1.1 | 136 | 109 | 120 | 2.13 | – | Activity [17]: Non-Toxic; Activity [18]: Non-Toxic; Activity [19]: 100%; Activity [20]: Toxic; Time [21]: 24 h; Activity [22]: inactive
Cc1c(C(=O)NCCNc2ccnc3cc(Cl)ccc23)[n+]([O-])c2ccccc2[n+]1[O-] | – | – | – | – | – | – | 0.78 | 1.9 | – | 30.6 | 58.2 | – | – | –
COc1cc(NC(C)CCCNC(=O)c2c(C)[n+]([O-])c3cc(C)c(C)cc3[n+]2[O-])c2ncccc2c1 (centres undefined) | > 202 | 11.3 | > 202 | > 17.8 | – | 8.11 | 30.8 | 52.9 | 20.2 | > 3.82 | > 202 | – | 0.06 | –
COc1cc(NC(C)CCCNC(=O)c2c(C)[n+]([O-])c3ccc(C)cc3[n+]2[O-])c2ncccc2c1 (centres undefined) | > 207 | 6.34 | > 207 | 17.3 | 14.7 | 7.21 | 44.9 | 50.6 | 28.6 | 2.17 | 110 | 14 | 0.03 | –
COc1ccc2c(c1)[n+]([O-])c(C(=O)NCCNc1ccnc3cc(Cl)ccc13)c(C)[n+]2[O-] | – | – | – | – | – | – | 2.11 | 2.07 | – | 44.8 | 92.7 | – | – | –
COc1cc(NC(C)CCCNC(=O)c2c(C)[n+]([O-])c3ccc(OC)cc3[n+]2[O-])c2ncccc2c1 (centres undefined) | > 204 | 14.1 | > 204 | > 14.5 | – | – | 27 | 30.7 | – | > 6.63 | > 204 | – | 0.02 | inhibition [23]: inactive; inhibition [24]: inactive
Cc1ccc2c(c1)[n+]([O-])c(C(=O)NCCNc1ccnc3cc(Cl)ccc13)c(C)[n+]2[O-] | – | – | – | – | – | – | 0.57 | 2.24 | – | 14 | 31.4 | – | – | –
CCN(CC)CCCC(C)Nc1ccnc2cc(Cl)ccc12 (centres undefined) [CHLOROQUINE] | – | – | – | – | – | – | – | – | – | – | 137 | – | – | –
Cc1cc2c(cc1C)[n+]([O-])c(C(=O)NCCNc1ccnc3cc(Cl)ccc13)c(C)[n+]2[O-] | – | – | – | – | – | – | 0.68 | 0.9 | – | 71.7 | 64.5 | – | – | inhibition [23]: inactive; inhibition [25]: inactive; inhibition [24]: inactive
